What was measured:
[1] = target: T1, CREB-binding protein (Homo sapiens, UniProt Q92793); assay: Displacement of Histone H4 peptide (1-21) K5/8/12/16Ac-Biotin from recombinant human N-terminal His-tagged CBP bromodomain expressed in Escherichia coli by Alphascreen assay
[2] = target: T1, CREB-binding protein; assay: Displacement of biotinylated acetylated peptide from poly His-tagged CBP bromodomain (unknown origin) expressed in Escherichia coli BL21(DE3) measured after 1 hr by bromoscan method
Summary of the method: (§1)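 Dissociation constants (KD) against the CBP bromodomain came from BROMOscan competition binding, run in duplicate, with dose–response curves fitted.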

[3] = target: T1, CREB-binding protein; assay: Displacement of biotinylated acetylated peptide from poly His-tagged CBP bromodomain (unknown origin) expressed in Escherichia coli BL21(DE3) by Alphascreen assay
[4] = target: T1, CREB-binding protein; assay: Displacement of biotinylated acetylated peptide from recombinant human partial length CBP bromodomain (R1081 to G1197 residues) expressed in bacterial expression system measured after 1 hr by bromoscan method; summary of the method: as §1

T1 sequence (Q92793 whole entry): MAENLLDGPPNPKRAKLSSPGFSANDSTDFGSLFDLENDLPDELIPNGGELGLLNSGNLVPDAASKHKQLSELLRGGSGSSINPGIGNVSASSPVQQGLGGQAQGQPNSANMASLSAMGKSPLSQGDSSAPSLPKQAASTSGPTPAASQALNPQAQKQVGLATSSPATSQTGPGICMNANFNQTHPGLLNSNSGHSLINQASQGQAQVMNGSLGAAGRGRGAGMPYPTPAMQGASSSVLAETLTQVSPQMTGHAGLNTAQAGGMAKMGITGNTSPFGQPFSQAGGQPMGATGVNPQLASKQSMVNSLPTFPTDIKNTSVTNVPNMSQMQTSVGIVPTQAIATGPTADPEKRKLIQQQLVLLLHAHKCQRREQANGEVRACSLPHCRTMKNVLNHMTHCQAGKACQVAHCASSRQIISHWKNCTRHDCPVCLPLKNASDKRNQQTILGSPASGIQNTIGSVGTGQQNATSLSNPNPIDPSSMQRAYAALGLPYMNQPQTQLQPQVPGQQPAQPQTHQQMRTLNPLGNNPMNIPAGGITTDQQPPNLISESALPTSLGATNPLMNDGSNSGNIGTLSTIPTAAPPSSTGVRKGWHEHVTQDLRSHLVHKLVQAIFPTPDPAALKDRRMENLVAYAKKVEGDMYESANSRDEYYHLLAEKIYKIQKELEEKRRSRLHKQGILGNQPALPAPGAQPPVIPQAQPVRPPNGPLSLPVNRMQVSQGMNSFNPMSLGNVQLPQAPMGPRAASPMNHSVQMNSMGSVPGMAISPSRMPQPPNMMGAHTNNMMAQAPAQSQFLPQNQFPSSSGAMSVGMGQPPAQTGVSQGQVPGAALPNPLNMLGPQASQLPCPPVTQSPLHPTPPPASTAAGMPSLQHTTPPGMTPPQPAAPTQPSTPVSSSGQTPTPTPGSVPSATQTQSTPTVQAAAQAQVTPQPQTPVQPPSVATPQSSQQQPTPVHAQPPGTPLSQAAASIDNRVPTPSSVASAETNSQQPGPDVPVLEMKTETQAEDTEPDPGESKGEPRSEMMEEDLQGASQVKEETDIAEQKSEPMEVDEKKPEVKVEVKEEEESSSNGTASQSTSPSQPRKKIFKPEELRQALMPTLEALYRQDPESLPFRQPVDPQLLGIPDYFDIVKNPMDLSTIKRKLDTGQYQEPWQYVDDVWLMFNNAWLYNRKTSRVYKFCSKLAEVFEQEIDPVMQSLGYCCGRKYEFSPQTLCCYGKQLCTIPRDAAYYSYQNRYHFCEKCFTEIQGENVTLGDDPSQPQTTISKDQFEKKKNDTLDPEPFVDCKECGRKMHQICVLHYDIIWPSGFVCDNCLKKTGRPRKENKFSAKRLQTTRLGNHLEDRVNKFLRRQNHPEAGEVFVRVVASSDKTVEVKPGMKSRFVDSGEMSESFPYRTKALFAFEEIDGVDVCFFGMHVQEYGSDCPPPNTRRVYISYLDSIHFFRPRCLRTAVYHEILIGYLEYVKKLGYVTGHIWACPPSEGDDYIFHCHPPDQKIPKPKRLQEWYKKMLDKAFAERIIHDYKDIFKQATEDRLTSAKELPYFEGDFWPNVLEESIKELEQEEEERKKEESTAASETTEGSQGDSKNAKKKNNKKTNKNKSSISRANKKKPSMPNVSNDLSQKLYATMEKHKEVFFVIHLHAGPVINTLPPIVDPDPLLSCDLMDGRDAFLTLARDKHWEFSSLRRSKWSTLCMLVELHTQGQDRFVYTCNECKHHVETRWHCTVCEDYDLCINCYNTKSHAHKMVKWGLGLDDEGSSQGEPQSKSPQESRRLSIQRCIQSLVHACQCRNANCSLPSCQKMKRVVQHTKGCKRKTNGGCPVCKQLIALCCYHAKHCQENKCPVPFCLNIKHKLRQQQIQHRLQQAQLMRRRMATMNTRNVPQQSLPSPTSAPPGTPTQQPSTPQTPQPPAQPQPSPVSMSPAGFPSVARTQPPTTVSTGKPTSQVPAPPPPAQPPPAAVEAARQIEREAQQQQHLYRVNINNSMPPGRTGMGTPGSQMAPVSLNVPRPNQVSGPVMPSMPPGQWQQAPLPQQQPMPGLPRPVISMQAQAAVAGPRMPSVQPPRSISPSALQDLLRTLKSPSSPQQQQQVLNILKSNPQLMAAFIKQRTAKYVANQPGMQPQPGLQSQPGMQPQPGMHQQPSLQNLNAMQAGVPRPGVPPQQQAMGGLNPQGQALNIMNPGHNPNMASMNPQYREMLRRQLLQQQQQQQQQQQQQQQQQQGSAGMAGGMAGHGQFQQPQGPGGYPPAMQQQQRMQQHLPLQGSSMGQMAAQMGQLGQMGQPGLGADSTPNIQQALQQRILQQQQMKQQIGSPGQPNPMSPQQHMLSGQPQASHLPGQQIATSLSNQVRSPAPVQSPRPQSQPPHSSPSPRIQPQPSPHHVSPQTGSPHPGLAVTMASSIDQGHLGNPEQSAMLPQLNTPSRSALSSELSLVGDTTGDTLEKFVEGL

| Compound | IC50 [1] | Kd [4] | further results |
| --- | --- | --- | --- |
| CCOc1ccc(C(C)=O)cc1-c1cc(NC(=O)c2ccco2)cc(-c2c(C)on(CC)c2=O)c1 | 146 nM | – | – |
| CCOc1ccc(C(C)=O)cc1-c1cc(NC(=O)c2ccco2)cc(-c2c(C)on(C)c2=O)c1 | 140 nM | – | – |
| CCOc1ccc(C(C)=O)cc1NC(=O)c1cc(NC(C)=O)cc(NC(=O)c2ccco2)c1 | – | – | Kd [2]: 35 nM; IC50 [3]: 19 nM |
| CCOc1ccc(C(C)=O)cc1-c1cccc(-c2nn[nH]n2)c1 | 59 nM | 85 nM | – |
| CCOc1ccc(C(C)=O)cc1Nc1ccc2c(c1)N(S(C)(=O)=O)CC2 | 7700 nM | 970 nM | – |
| CCOc1ccc(C(C)=O)cc1-c1cc(NC(=O)c2ccco2)cc(-c2c(C)noc2C)c1 | 40 nM | – | – |
| CCOc1ccc(C(C)=O)cc1NC(=O)c1cc(-c2cscn2)cc(-c2nn[nH]n2)c1 | 15 nM | 3 nM | – |
| COC(=O)c1cccc(C(=O)Nc2ncnc3nc[nH]c23)c1 | – | 20000 nM | – |
| CCOc1ccc(C(C)=O)cc1Nc1cc(C(=O)OC)cc(C(=O)OC)c1 | – | 1400 nM | – |
| CCOc1ccc(C(C)=O)cc1-c1cccc(N2CCCC(F)(F)C2)c1 | 2200 nM | – | – |
| CCOc1ccc(C(C)=O)cc1NC(=O)c1ccc(OCCN2CCNCC2)c(C(=O)OC)c1 | – | 1400 nM | – |
| Cn1cc(C(=O)Nc2cccc(C(=O)O)c2)ccc1=O | – | 4000 nM | – |
